One data set has as its system Babesia gibsoni. Put plainly: Antibabesial activity against Babesia gibsoni in dog erythrocytes after 72 hrs. Format: functional, organism-based.
A further data set relates to Plasmodium falciparum. Briefly: Antiplasmodial activity against chloroquine-susceptible Plasmodium falciparum FCR3 in human erythrocytes after 24 hrs. The format is functional, organism-based. The note with it: FCR3, 24 h. The method, boiled down:
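P. falciparum FCR-3 kept in culture and synchronized with 5% D-sorbitol, then washed in RPMI 1640. Infected RBCs resuspended at 0.25-0.50% parasitemia in RPMI 1640 with 10% human serum, 25 mM Hepes, gentamicin and Na2CO3, then incubated with test solution at 37 °C under 5% CO2. Stopped once controls reached 20% schizonts. Schizonts counted on Giemsa smears; IC50 read from the inhibition-versus-concentration graph.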

The nature of data set [1]: Cytotoxicity against dog RBC. The format is cell-based, Canis lupus familiaris. The note with it: erythrocyte.
A short description of data set [2]: Cytotoxicity against human RBC. The format is cell-based. To be noted: erythrocyte.

Values after ≈ are worked out from the molar mass of the structure shown.

Turning to `O=C(O[C@H]1O[C@H](COC(=O)c2cc(O)c(O)c3oc(=O)c4cc(O)c(O)c(O)c4c23)[C@@H](O)[C@H](O)[C@H]1O)c1cc(O)c(O)c(O)c1`, the results for the IC50 in the data set on Babesia gibsoni and with Plasmodium falciparum were 4.7 µg/mL (≈ 7.41 µM) and 1.4 µg/mL (≈ 2.21 µM), respectively. Moreover, the Activity entry in data set [1] and in data set [2] was “Non-toxic” throughout.
With `O=c1c(O[C@@H]2O[C@H](CO)[C@@H](O)[C@H](O)[C@H]2O[C@@H]2OC[C@@H](O)[C@H](O)[C@H]2O)c(-c2ccc(O)c(O)c2)oc2cc(O)cc(O)c12`, the 50% inhibitory concentration (IC50) in the data set on Babesia gibsoni was determined as 35.2 µg/mL (≈ 59 µM); in the data set on Plasmodium falciparum it was 11 µg/mL (≈ 18.4 µM). Further, the Activity entry in data set [1] and in data set [2] was “Non-toxic” in each case.
For the molecule `O=C(O[C@@H]1O[C@H](CO)[C@@H](O)[C@H](O)[C@H]1O)c1cc(O)c(O)c(O)c1`, the IC50 in the data set on Babesia gibsoni is 7.5 µg/mL (≈ 22.6 µM); in the data set with Plasmodium falciparum, 4.6 µg/mL (≈ 13.8 µM). Further, the Activity result in data set [1] and in data set [2] was “Non-toxic” each time.
With `CC[C@H](CC[C@@H](C)[C@H]1CC[C@H]2[C@@H]3CC=C4C[C@@H](O)CC[C@]4(C)[C@H]3CC[C@]12C)C(C)C` [BETA-SITOSTEROL], the IC50 was determined as 61.6 µg/mL (≈ 149 µM) with Babesia gibsoni and 32 µg/mL (≈ 77.2 µM) in the data set with Plasmodium falciparum. For the same molecule, the Activity entry in data set [1] and in data set [2] was “Non-toxic” each time.
In the data set on Babesia gibsoni, `CC(=O)NCC(=O)O.N=C(N)c1ccc(/N=N/Nc2ccc(C(=N)N)cc2)cc1` [DIMINAZEN ACETURATE] yielded an IC50 of 0.6 µg/mL.
With `O=C(O)c1cc(O)c(O)c(O)c1` [GALLIC ACID], the values for the 50% inhibitory concentration (IC50) in the data set on Babesia gibsoni and in the data set with Plasmodium falciparum were 13.4 µg/mL (≈ 78.8 µM) and 14.8 µg/mL (≈ 87 µM), respectively. Also, the Activity result in data set [1] and in data set [2] was “Non-toxic” throughout.

By IC50 is commonly meant the midpoint of a concentration-inhibition curve. Low values mean greater potency in that assay, high ones weaker potency in that assay.

Source of the values: ChEMBL document CHEMBL1158731, “Anti-babesial and anti-plasmodial compounds from Phyllanthus niruri” (J Nat Prod, 2005).
